From ChEMBL document CHEMBL1126632, “Synthesis and dopamine antagonist activity of 2-thioether derivatives of the ergoline ring system” (J Med Chem, 1993)

Assays:
Assay type in all cases: functional
[1] = tested on: Rattus norvegicus; test: Conditioned avoidance response in rats after oral administration
Outline: (§1)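 Wistar rats (120-130 g) trained in a shuttle box to cross on a 5-s buzzer; failure within 1 s after the buzzer gave a mild shock. Only well-conditioned animals were used, in groups of five, dosed orally 1 h 50 min before testing. After 10-min habituation they were tested for 20 min. Blockade = shocks received as % of stimuli; EDmin reported.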

[2] = tested on: Rattus norvegicus; test: Percent change in serum prolactin in adult male Dawley rats after intraperitoneal administration.
Outline: (§2)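 Adult male Sprague-Dawley rats, groups of 10, given compound in 0.5% lactic acid or vehicle ip 2 h before decapitation. Trunk blood clotted at 4 °C and centrifuged. Serum prolactin measured by NIAMDD radioimmunoassay kit against rat prolactin reference NIAMDD-RP-1. Result expressed as % change from controls run in the same experiment. Means compared by Student's test.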

[3] = tested on: Rattus norvegicus; test: Compound was tested for the Conditioned avoidance response (CAR) in rats after oral administration; ip administration
[4] = tested on: Rattus norvegicus; test: Compound was tested for the presence of catalepsy (CAT) in rats after oral administration; ip administration
[5] = tested on: Mus musculus; test: Tested for the apomorphine climbing behavior in mice after oral administration
Outline: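 Female TO mice (20-25 g), groups of eight, dosed orally with compound or vehicle, then habituated 60 min in wire-mesh cylinders. Apomorphine 2.5 mg/kg sc given; from 10 min later, climbing scored 0-4 (paws on cage) at 5-min intervals for 20 min.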

[6] = tested on: Rattus norvegicus; test: Tested for the amphetamine induced stereotyped behavior in rats after oral administration
Outline: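 Wistar rats, groups of eight, given d-amphetamine sulfate 10 mg/kg ip 1 h after test compound. Stereotypy scored 1-8 at eight time points up to 4 h, and the group mean taken at each time. EDmin = lowest dose reducing stereotypy by more than 25% versus amphetamine-treated controls.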

[7] = tested on: Rattus norvegicus; test: Tested for the presence of catalepsy(CAT) in rats after oral administration
Outline: (§3)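 Wistar rats (180-190 g), groups of eight, compound given orally in distilled water or 0.5% carboxymethyl cellulose. Front paws placed on a 1.5 cm rod 7 cm high at 0.5, 1, 1.5, 2, 3, 4 and 5 h; time held recorded up to 20 min and scored 0-5. Maximum score per animal summed (group maximum 40); EDmin = lowest dose exceeding a threshold score.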

[8] = species: Rattus norvegicus; test: Compound was tested for the Conditioned avoidance response (CAR) in rats; outline: as §1
[9] = tested on: Rattus norvegicus; test: % change in serum prolactin in adult male Dawley rats after intraperitoneal administration.; outline: as §2
[10] = tested on: Rattus norvegicus; test: Compound was tested for the presence of catalepsy (CAT) in rats after oral administration; outline: as §3
[11] = species: Rattus norvegicus; test: Compound was tested for the % change in serum prolactin in adult male Dawley rats.(not significant); outline: as §2

Structure (SMILES) | EDmin [1] [mg/kg] | Change [2] [%] | EDmin [5] [mg/kg] | also measured
C[C@@H]1C[C@@H]2c3cccc4[nH]cc(c34)C[C@H]2N(C)C1 | >40 |  |  | 
CSc1[nH]c2cc(O)cc3c2c1C[C@@H]1[C@@H]3C=C(C)CN1C |  | -50 | 25 | EDmin [3]: 25 mg/kg; EDmin [4]: 25 mg/kg
CSc1[nH]c2cccc3c2c1C[C@@H]1[C@@H]3C[C@@H](C)CN1C | 5 | 570 | 40 | EDmin [6]: 5 mg/kg; EDmin [7]: 20 mg/kg
CCSc1[nH]c2cccc3c2c1C[C@@H]1[C@@H]3C=C(C)CN1C | 25 | 67 | >100 | EDmin [7]: 40 mg/kg
CSc1[nH]c2cccc3c2c1C[C@@H]1[C@@H]3C=C(CO)CN1C |  | 481 | >25 | EDmin [3]: 6 mg/kg; EDmin [4]: 12.5 mg/kg
CSc1[nH]c2cccc3c2c1C[C@@H]1[C@@H]3C[C@H](C)CN1C | 40 | 63 | >25 | 
CCN1CC(C)=C[C@@H]2c3cccc4[nH]c(SC)c(c34)C[C@H]21 | 25 | -65 | 100 | 
CC1=C[C@@H]2c3cccc4[nH]c(Sc5ccccc5)c(c34)C[C@H]2N(C)C1 | 2.5 | 141 | 25 | EDmin [6]: 20 mg/kg; EDmin [7]: 10 mg/kg
CCCSc1[nH]c2cccc3c2c1C[C@@H]1[C@@H]3C[C@@H](C)CN1C | >50 | 76 |  | 
CC1=C[C@@H]2c3cccc4[nH]c([S+](C)[O-])c(c34)C[C@H]2N(C)C1 (stereo partly specified) | >50 | 98 | >100 | 
CC1=C[C@@H]2c3cccc4[nH]c(SC(C)C)c(c34)C[C@H]2N(C)C1 | 10 | 132 |  | EDmin [6]: 10 mg/kg; EDmin [8]: 2.5 mg/kg
CCCCCCSc1[nH]c2cccc3c2c1C[C@@H]1[C@@H]3C=C(C)CN1C | 50 | -4 | >100 | 
CC1=C[C@@H]2c3cccc4[nH]c(Sc5ccc(Cl)cc5)c(c34)C[C@H]2N(C)C1 | 100 |  | >100 | 
CC1=C[C@@H]2c3cccc4[nH]c(S(C)(=O)=O)c(c34)C[C@H]2N(C)C1 | >50 |  | >100 | Change [9]: 30%
CCCN1CC(C)=C[C@@H]2c3cccc4[nH]c(SC)c(c34)C[C@H]21 |  | -74 | >50 | 
COc1ccc(Sc2[nH]c3cccc4c3c2C[C@@H]2[C@@H]4C=C(C)CN2C)cc1 | >80 |  | >100 | Change [9]: 31%
C[C@H]1C[C@@H]2c3cccc4[nH]cc(c34)C[C@H]2N(C)C1 | >50 |  |  | 
CCCSc1[nH]c2cccc3c2c1C[C@@H]1[C@@H]3C=C(C)CN1C |  |  | >50 | 
C[C@H]1C[C@@H]2c3cccc4[nH]c(Sc5ccccc5)c(c34)C[C@H]2N(C)C1 | >50 | 15 | >50 | 
CSc1c2c3c(cccc3n1CO)[C@H]1C=C(C)CN(C)[C@@H]1C2 | 20 | 91 | >100 | EDmin [10]: 80 mg/kg
CSc1[nH]c2cccc3c2c1C[C@H]1NCC(C)=C[C@H]31 | >50 |  | 50 | Change [9]: 24%
CSc1[nH]c2cccc3c2c1C[C@@H]1[C@@H]3C=C(C)CN1C | 2.5 | 532 | 50 | EDmin [6]: 5 mg/kg; EDmin [7]: 10 mg/kg
CCCN1C[C@H](C)C[C@@H]2c3cccc4[nH]c(SC)c(c34)C[C@H]21 | >50 |  |  | 
CSc1c2c3c(cccc3n1C)[C@H]1C=C(C)CN(C)[C@@H]1C2 | 100 |  | 100 | Change [11]: -23%
CC1=C[C@@H]2c3cccc4[nH]c(SCc5ccccc5)c(c34)C[C@H]2N(C)C1 | 25 |  | 100 | Change [9]: -9%; EDmin [7]: 80 mg/kg
C[C@@H]1C[C@@H]2c3cccc4[nH]c(Sc5ccccc5)c(c34)C[C@H]2N(C)C1 | 20 | 106 |  | EDmin [6]: 20 mg/kg; EDmin [8]: 10 mg/kg
CN(C)CCCN1c2ccccc2Sc2ccc(Cl)cc21 [CHLORPROMAZINE] | 10 |  |  | EDmin [10]: 10 mg/kg
CN1CCN(C2=Nc3cc(Cl)ccc3Nc3ccccc32)CC1 [CLOZAPINE] | 30 | 1.6 | 20 | EDmin [6]: 40 mg/kg; EDmin [10]: 80 mg/kg
O=C(CCCN1CCC(O)(c2ccc(Cl)cc2)CC1)c1ccc(F)cc1 [HALOPERIDOL] | 0.5 | 1413 | 1 | EDmin [10]: 0.5 mg/kg
